# TRPC4 inh – inhibitors of mouse TRPC4 channel, primary screen, Fluo4 calcium, HEK293 TRPC4beta/mu-opioid cells; Short transient receptor potential channel 4 (Mus musculus), Q9QUQ5; DAMGO-evoked Fluo4 calcium flux; stronger effect = lower value; B-score at 10 µM; hit rate 0.39% among 300,000; AID 2247, 2010;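 active = B-score over 3 SD under the library average, no early fluorescence shift, positive overall ratio signal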
# Target sequence (Q9QUQ5 whole entry, looked up): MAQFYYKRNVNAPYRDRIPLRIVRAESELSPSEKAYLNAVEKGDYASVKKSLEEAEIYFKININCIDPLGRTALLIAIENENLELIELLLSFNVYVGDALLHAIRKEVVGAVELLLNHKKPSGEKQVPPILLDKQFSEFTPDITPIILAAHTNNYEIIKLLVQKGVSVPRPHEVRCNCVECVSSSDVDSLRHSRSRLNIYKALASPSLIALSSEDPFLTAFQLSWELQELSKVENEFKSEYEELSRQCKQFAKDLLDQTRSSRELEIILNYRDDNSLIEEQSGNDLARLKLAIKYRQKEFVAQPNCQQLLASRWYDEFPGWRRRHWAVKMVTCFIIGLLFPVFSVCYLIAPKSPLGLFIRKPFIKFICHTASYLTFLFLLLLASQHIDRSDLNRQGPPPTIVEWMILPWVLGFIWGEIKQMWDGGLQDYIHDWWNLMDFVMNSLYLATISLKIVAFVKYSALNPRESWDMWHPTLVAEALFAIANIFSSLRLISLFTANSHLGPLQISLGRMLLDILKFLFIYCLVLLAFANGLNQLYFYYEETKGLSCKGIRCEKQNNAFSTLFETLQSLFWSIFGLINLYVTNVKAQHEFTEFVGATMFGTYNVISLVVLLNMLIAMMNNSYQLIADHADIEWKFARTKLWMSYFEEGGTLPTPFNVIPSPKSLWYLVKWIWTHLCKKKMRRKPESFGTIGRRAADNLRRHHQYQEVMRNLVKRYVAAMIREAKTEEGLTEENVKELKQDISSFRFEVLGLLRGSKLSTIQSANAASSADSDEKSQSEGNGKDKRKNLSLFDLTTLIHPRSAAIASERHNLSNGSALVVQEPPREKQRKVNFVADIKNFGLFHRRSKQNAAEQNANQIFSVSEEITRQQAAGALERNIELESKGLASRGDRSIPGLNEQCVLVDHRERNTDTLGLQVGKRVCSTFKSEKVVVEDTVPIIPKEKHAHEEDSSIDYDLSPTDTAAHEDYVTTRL
#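 test system = HEK293 cells with stable TRPC4beta plus mu-opioid receptor expression | detection = Fluo4 Ca2+ flux fluorescence | read-out = integrated fluorescence ratio relative to baseline, converted to per-well B score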
# DSG3 Ab inh – inhibitors of pemphigus antibody binding to DSG3, primary screen, biochemical, bead-based, flow cytometry, scFv-GFP. Desmoglein-3 (Homo sapiens), P32926. DSG3-coupled beads, scFv-anti-DSG3-GFP binding; stronger effect = lower value. binding (percent of control), % at 10 µM. hit rate 0.48% among 310,000;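 active = binding more than 3 SD below its plate's average and above zero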
# TRPC6 inhibitor – mouse TRPC6 channel inhibitors, primary screen, cell-based, HEK293, membrane potential dye | AID 2553, 2010 | hit rate 1.1% among 310,000 | B-score at 10 µM | ACh-evoked depolarization; stronger effect = lower value;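 active = B-score under library mean minus 3 SD, initial fluorescence not abnormally high, positive integrated signal ratio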;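 note: B-score derived from integrated fluorescence ratio over the kinetic read; more negative B-score means stronger inhibition of depolarization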
# TRPC6 act – mouse TRPC6 channel activators, primary screen, cell-based, HEK293, membrane potential dye. Short transient receptor potential channel 6 (Mus musculus), Q61143. HEK293-TRPC6 membrane potential dye fluorescence; stronger effect = higher value. B-score at 10 µM. hit rate 0.13% among 310,000. AID 2550, 2010;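 active = B-score of the integrated fluorescence ratio above library mean plus 3 SD, and starting fluorescence ratio within library mean plus 5 SD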;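 note: higher score means more depolarization so channel activation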
# TRPC4 potent – positive allosteric modulators of TRPC4, primary screen, cell-based, mouse TRPC4beta, HEK293 mu-opioid, Fluo-4 calcium; Short transient receptor potential channel 4 (Mus musculus), Q9QUQ5; DAMGO EC20, Fluo-4 Ca2+ flux; stronger effect = higher value; B-score at 10 µM; hit rate 0.42% among 310,000; AID 2227, 2009;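 active = B-score of calcium response area above 5 SD of library B-scores, with initial fluorescence ratio within 5 SD of library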;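 note: B-score of integrated fluorescence ratio over time as area under calcium response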
# TRPC4 agonist – activators of mouse TRPC4 channel, primary screen, Fluo4 calcium, HEK293 TRPC4beta/mu-opioid cells. Short transient receptor potential channel 4 (Mus musculus), Q9QUQ5. Fluo4 calcium fluorescence; stronger effect = higher value. B-score at 10 µM. hit rate 0.49% among 310,000. AID 2237, 2010;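 active = B-score above 5 SD of library B-scores, and initial fluorescence ratio not above library mean plus 5 SD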;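 note: positive B-score marks a calcium rise read as TRPC4 activation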
#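 Incubation: 45 min room-temperature Fluo4 loading, 110 s read / System: HEK293 cells stably co-expressing mouse TRPC4beta and mu-opioid receptor / Signal: Fluo4 fluorescence, kinetic / Control set: buffer (low) and maximal DAMGO (high) / Measure: integrated baseline-normalised fluorescence ratio, converted to per-well B score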
# TRPC4 sel inh 2 – second check of whether TRPC6 inhibitors also affect mouse TRPC4; hit rate 42% among 920; inhibition, % at 10 µM; HEK293 TRPC4/MOR, membrane potential dye fluorescence; channel activated by saturating DAMGO dose; shares compounds with TRPC6 inhibitor;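 active = compounds whose fluorescence signal differed from control wells by over 3 SD, either direction, in both duplicate plates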
# TRPC4 spec – mouse TRPC4 modulation by TRPC6 hits, confirmation, selectivity assay for TRPC6 inhibitor project, cell-based, HEK293 TRPC4/mu-opioid, membrane potential dye. shares compounds with TRPC6 inhibitor. membrane potential fluorescence. activity change, negative = inhibition, % at 10 µM. hit rate 61% among 920. AID 2777, 2010;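 active = rise or fall in signal beyond 3 SD of buffer-only wells in both replicate plates, either sign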;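 note: integrated kinetic ratio of fluorescence range over baseline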
# HEK293 MPD ctr 2-1 – nonspecific membrane potential effects, parental HEK293, confirmation, counter-screen for TRPC6 inhibitor project, cell-based, second counter screen. shares compounds with TRPC6 inhibitor. parental HEK293 membrane potential dye fluorescence; maximal acetylcholine challenge after compound addition. signal change vs control, % at 10 µM. hit rate 31% among 920;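 active = membrane potential signal moving either way by over 3 SD of the maximum-effect control, in both duplicate plates, meaning non-specific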
# HEK293 MPD ctr-1 – membrane potential modulation in parental HEK293, confirmation, counter-screen for TRPC6 inhibitor project, cell-based; membrane potential signal change, % at 10 µM; parental HEK293 membrane potential dye fluorescence; shares compounds with TRPC6 inhibitor; AID 2780, 2010; hit rate 60% among 920;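 active = membrane potential signal shifting up or down by more than 3 SD of buffer-only wells, on both duplicate plates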
# HEK293 MPD ctr-2 – parental HEK293 membrane potential modulation, confirmation, counter-screen for TRPC6 modulator project, cell-based | hit rate 51% among 2,400 | shares compounds with TRPC6 inhibitor | membrane potential signal change, % at 10 µM | membrane potential dye fluorescence;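 active = membrane potential signal moves up or down beyond 5 SD from buffer-only wells, on both duplicate plates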
# HEK293 MPD ctr 2-2 – parental HEK293 nonspecific activity of TRPC6 modulators, second screen | shares compounds with TRPC6 inhibitor | membrane potential dye fluorescence; after compound, maximal acetylcholine stimulation | inhibition, % at 10 µM | hit rate 14% among 2,400 | AID 488926;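 active = membrane potential signal drops by more than 5 SD from the mean control signal, in both duplicate plates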;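 note: plate controls were acetylcholine ECmax control wells for no effect and buffer only wells for full effect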
# TRPC4/MOR mod – TRPC4 modulation by TRPC6 hit compounds, confirmation, selectivity assay for TRPC6 modulator project, cell-based, HEK293 TRPC4/mu-opioid, membrane potential dye, mouse. shares compounds with TRPC6 inhibitor. membrane potential fluorescence. percent change from control (negative = decrease, positive = increase), % at 10 µM. hit rate 69% among 2,400;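 active = membrane potential signal moved up or down beyond 5 SD of buffer control wells, in both duplicate plates, actives on both sides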;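 note: plate controls were assay buffer wells for no effect and DAMGO maximal-effect wells for full effect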
# TRPC4 ctr inh 2 – second selectivity test of TRPC6 modulators against mouse TRPC4. HEK293 TRPC4/mu-opioid, membrane potential dye fluorescence; stimulated with maximal-effect DAMGO. shares compounds with TRPC6 inhibitor. hit rate 55% among 2,400. inhibition, % at 10 µM;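 active = drop in membrane potential signal beyond 5 SD of the control wells in both duplicate plates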;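 note: TRPC4 counter screen for TRPC6 hits run under conditions tuned for TRPC6 not TRPC4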
# TRPC6 inh conf – mouse TRPC6 channel inhibitors, confirmation, HEK293 cells, membrane potential dye, duplicate | hit rate 43% among 3,300 | ACh-evoked depolarization | inhibition, % at 10 µM | shares compounds with TRPC6 inhibitor;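 active = fluorescence ratio falls more than 5 SD below the full-stimulation control mean, in both duplicate runs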;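 note: integrated fluorescence ratio of peak minus minimum over baseline after agonist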
# TRPC6 act conf – mouse TRPC6 channel activators, confirmation, HEK293 cells, membrane potential dye, duplicate; activation, % at 10 µM; HEK293-TRPC6 membrane potential dye fluorescence, FDSS; hit rate 11% among 2,800; shares compounds with TRPC6 inhibitor;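 active = ratio signal rise beyond 5 SD above unstimulated control wells' mean, seen in both duplicate runs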;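 note: plate controls were buffer EC0 wells for no effect and acetylcholine ECmax response for full effect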
# The depositor's hits bear a star; i = inactive; ? = inconclusive; nt = no result given. Most compounds without a hit are left out; they make up all but 2.5% or so of the library.
SMILES,TRPC4 inh,DSG3 Ab inh,TRPC6 inhibitor,TRPC6 act,TRPC4 potent,TRPC4 agonist,HEK293 MPD ctr-2,HEK293 MPD ctr 2-2,TRPC4/MOR mod,TRPC4 ctr inh 2,TRPC6 inh conf,TRPC6 act conf,others
Cc1cc(C)n(C(=O)/C(C#N)=N\Nc2ccccc2[N+](=O)[O-])n1,i,110,i,i,i,i,nt,nt,nt,nt,nt,nt,
CCOC(=O)c1ccc(NC(=O)CC2COc3ccccc3O2)cc1 (configuration not stated),i,nt,-7.4*,i,i,i,nt,nt,nt,nt,i,i,TRPC4 sel inh 2=i;TRPC4 spec=i;HEK293 MPD ctr 2-1=i;HEK293 MPD ctr-1=i
Cc1ccc(/C=C/C(=O)O)cc1S(=O)(=O)N1CCc2ccccc21,i,96,i,i,i,i,nt,nt,nt,nt,nt,nt,
N#Cc1cc2c(=O)n3ccccc3nc2n(-c2ccccc2Cl)c1=O,i,102,i,i,i,i,nt,nt,nt,nt,nt,nt,
O=C(CN1CCCCC1)N1CCCc2c1c(=O)oc1ccc(OCc3ccccc3)cc21,i,?,i,i,i,i,nt,nt,nt,nt,nt,nt,
COc1ccc(-n2c(-c3ccc(Br)cc3)c[n+]3c2CCC3)cc1,i,105,-7.2*,i,i,i,nt,nt,nt,nt,61%*,i,TRPC4 sel inh 2=76%*;TRPC4 spec=i;HEK293 MPD ctr 2-1=-75%*;HEK293 MPD ctr-1=-192%*
COc1ccc(Nc2c3c(nc4ccccc24)CCC3)cc1,-7*,99,-5.2*,i,i,i,157%*,i,24%*,36%*,i,nt,
CCC(C)c1ccccc1OCCCNC1CCCC1 (configuration not stated),i,103,-5*,i,i,i,232%*,i,58%*,58%*,44%*,nt,
COc1ccc(OC)c2[nH]c(=O)c(CCNC(=O)Cc3cccs3)cc12,i,107,i,i,i,i,nt,nt,nt,nt,nt,nt,
O=C(COC(=O)/C=C/c1ccc(OC(F)F)cc1)NC1CCCCCCC1,i,93,i,i,i,i,nt,nt,nt,nt,nt,nt,
C/C(=N\NC(=S)NCCc1ccccc1)c1ccc(C)cc1,i,nt,-5.3*,i,i,i,187%*,i,-15%*,i,i,i,
CCN(CC)S(=O)(=O)c1cccc(NC(=O)CNC2CCCCCC2)c1,i,103,-6.5*,i,i,i,i,i,i,66%*,43%*,i,
Cc1cc(C(=O)NC2CCCN(Cc3ccc(Cl)cc3)C2)c(C)o1 (configuration not stated),i,108,i,i,i,i,nt,nt,nt,nt,nt,nt,
CCNc1nc(NC(C)(C)C)nc(SCC(N)=O)n1,i,104,i,i,i,i,nt,nt,nt,nt,nt,nt,
Cc1cc(-c2ccc(C)c(S(=O)(=O)NCC3CCN(Cc4ccccc4F)CC3)c2)on1,i,105,-5*,i,i,i,i,i,i,76%*,36%*,i,
O=C(C1CCCN1S(=O)(=O)c1ccc(Cl)cc1)N1CCN(c2ccccc2)CC1 (configuration not stated),nt,132,nt,nt,nt,nt,nt,nt,nt,nt,nt,nt,
CC(=O)OCC1OC(n2c(-c3ccc(Cl)cc3)ccc(C#N)c2=S)C(OC(C)=O)C(OC(C)=O)C1OC(C)=O (configuration not stated),nt,84,nt,nt,nt,nt,nt,nt,nt,nt,nt,nt,
CCCN(CCC)CCCNc1ccc2nnc(-c3ccc(F)cc3)n2n1,i,109,-5.1*,i,i,94*,-190%*,i,-17%*,36%*,i,i,
N=c1c(C(=O)NC2CCCC2)cc2c(=O)n3ccccc3nc2n1Cc1ccccc1,i,nt,-5.2*,i,i,i,-170%*,i,-34%*,48%*,i,i,
O=C(NC1CC1)C1CCN(C2CCN(C(=O)CCOc3ccccc3)CC2)CC1,i,108,i,30*,i,i,246%*,i,76%*,i,i,66%*,

# Source: PubChem (several laboratories)
